Experimental data published in ChEMBL document CHEMBL1136130, “Synthesis and biological evaluation of gambierol analogues” (Bioorg Med Chem Lett, 2003).

Test: Minimal lethal dose of compound expressed as toxicity against male mice (ddY strain) after intraperitoneal administration
Conditions: mouse, in vivo, ip
In short: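 Male ddY mice (12–17 g) received single intraperitoneal injections of HPLC-purified samples suspended in 1% Tween 60 at a range of dose levels. Lethality and neurological signs were observed. The minimal lethal dose is reported in mg/kg.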

SMILES	Min lethal dose
C=CC/C=C\C=C/[C@H]1O[C@H]2C[C@H]3O[C@H]4CC[C@H]5O[C@H]6C[C@@]7(C)O[C@@]8(C)[C@@H](O)C[C@H](CCCO)O[C@@H]8C[C@@H]7O[C@@H]6C[C@@H]5O[C@]4(C)C[C@]3(C)O[C@@H]2C=C[C@]1(C)O	0.05 mg/kg
CC(=O)OC[C@H]1O[C@H]2C[C@H]3O[C@H]4CC[C@H]5O[C@H]6C[C@@]7(C)O[C@@]8(C)[C@@H](O)C[C@H](CCCO)O[C@@H]8C[C@@H]7O[C@@H]6C[C@@H]5O[C@]4(C)C[C@]3(C)O[C@@H]2CC[C@@H]1OC(C)=O	> 8.2 mg/kg
C=CC/C=C\C=C/[C@H]1O[C@H]2C[C@H]3O[C@H]4CC[C@H]5O[C@H]6C[C@@]7(C)O[C@@]8(C)[C@@H](O)C[C@H](CCCO)O[C@@H]8C[C@@H]7O[C@@H]6C[C@@H]5O[C@]4(C)C[C@]3(C)O[C@@H]2C=C[C@@H]1O	0.34 mg/kg
C=CC/C=C\C=C/[C@H]1O[C@H]2C[C@H]3O[C@H]4CC[C@H]5O[C@H]6C[C@@]7(C)O[C@@]8(C)[C@@H](O)C[C@H](CCCO)O[C@@H]8C[C@@H]7O[C@@H]6C[C@@H]5O[C@]4(C)C[C@]3(C)O[C@@H]2CC[C@@H]1O	> 11.9 mg/kg
CCCCC/C=C\[C@H]1O[C@H]2C[C@H]3O[C@H]4CC[C@H]5O[C@H]6C[C@@]7(C)O[C@@]8(C)[C@@H](OCc9ccccc9)C[C@H](CCCOCc9ccccc9)O[C@@H]8C[C@@H]7O[C@@H]6C[C@@H]5O[C@]4(C)C[C@]3(C)O[C@@H]2CC[C@]1(C)O[Si](C)(C)C(C)(C)C	> 7.6 mg/kg
C=CC/C=C\C=C/[C@H]1O[C@H]2C[C@H]3O[C@H]4CC[C@H]5O[C@H]6C[C@@]7(C)O[C@@]8(C)[C@@H](O)C[C@H](CCCO)O[C@@H]8C[C@@H]7O[C@@H]6C[C@@H]5O[C@]4(C)C[C@]3(C)O[C@@H]2CC[C@]1(C)O	7.9 mg/kg
C[C@@]12O[C@]3(C)C[C@@H]4O[C@@H]5CC[C@@H]6O[C@@H]7C[C@@H]8O[C@H](CO)[C@@H](O)CC[C@H]8O[C@@]7(C)C[C@@]6(C)O[C@H]5C[C@H]4O[C@H]3C[C@H]1O[C@@H](CCCO)C[C@@H]2O	> 18.3 mg/kg
